The text below walks through data of ChEMBL document CHEMBL1136954, “Toward the back-up of boceprevir (SCH 503034): discovery of new extended P4-capped ketoamide inhibitors of hepatitis C virus NS3 serine protease with improved potency and pharmacokinetic profiles” (J Med Chem, 2009).

The nature of data set [1]: Cytotoxicity against human hepatocytes assessed as effect on GAPDH RNA level […]. It is filed as cell-based, Hepatocyte. An outline of the steps: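 Counter-screen for cellular toxicity measuring GAPDH; CC50 reported.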
A general note: Tetrazolium assays rely on reduction of a dye to a coloured formazan, in cell work by metabolically active cells.

A further data set relates to Hepatitis C virus. The experiment in a line: Antiviral activity against Hepatitis C virus genotype 1 infected in human hepatocytes by replicon assay. Format: functional, Hepacivirus hominis. The conditions noted are these: genotype 1, Hepatocyte. An outline of the steps:
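HCV genotype 1 replicon cell assay; EC90 reported, within 3-fold at 95% confidence for a single assay and within 2-fold for multiple assays.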
(A replicon is a self-replicating genome or part of one, used to study replication in cells.)

The nature of data set [2]: AUC in rat at 10 mg/kg, po. Format: ADME, organism-based. Set-up: dose 10 mg/kg, route oral. The conditions noted are these: plasma. An outline of the steps:
(§1)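 Rats dosed PO and IV at 10 mpk, 3 animals per route; IV given in 40% HPBCD, PO in 0.4% MC.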

Data set [3] is described as follows: Inhibition of HCV NS4A-tethered single chain NS3 serine protease by spectrophotometric assay. Set-up: species or system Hepacivirus hominis. An outline of the steps:
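Continuous assay with NS4A-tethered single-chain NS3 serine protease; potency given as Ki*.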

The nature of data set [4]: Metabolic stability in cynomolgus monkey urine assessed as recovery of radioactivity at 2 mg/kg, po after 24 hrs. It is filed as ADME, organism-based, Macaca fascicularis. More on the design: dose 2 mg/kg, route oral. The conditions noted are these: in vivo. An outline of the steps:
(§2)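 Two cynomolgus monkeys given the 14C-labelled ketoamide orally at 2 mg/kg; radioactivity collected in bile and urine over 0-24 h and expressed as % of oral dose; plasma also sampled.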

Data set [5] can be described thus: Clearance in rat at 10 mg/kg, po and at 10 mg/kg, iv. To be noted: in vivo. It is filed as ADME, organism-based. An outline of the steps:
as §1

Data set [6] in a line: Half life in cynomolgus monkey at 3 mg/kg, iv. It is filed as ADME, organism-based, Macaca fascicularis. The conditions noted are these: in vivo. Set-up: dose 3 mg/kg, route intravenous. An outline of the steps:
(§3)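 Cynomolgus monkey dosed PO and IV at 3 mpk, 3 animals per route; IV vehicle 20% HPBCD, PO vehicle 0.4% MC. AUC in µM·h, t1/2 in h, clearance mL/min/kg, Vd(ss) L/kg, F in %.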

A short description of data set [7]: AUC in cynomolgus monkey at 3 mg/kg, iv. Format: ADME, organism-based, Macaca fascicularis. Set-up: dose 3 mg/kg, route intravenous. To be noted: plasma. An outline of the steps:
as §3

The nature of data set [8]: Oral bioavailability in cynomolgus monkey at 3 mg/kg. It is filed as ADME, organism-based, Macaca fascicularis. The conditions noted are these: in vivo. An outline of the steps:
as §3

Data set [9] in a line: Oral bioavailability in rat at 10 mg/kg. It is filed as ADME, organism-based. The conditions noted are these: in vivo. An outline of the steps: as §1
Data set [10] is described as follows: Half life in rat at 10 mg/kg, iv. Format: ADME, organism-based. Set-up: dose 10 mg/kg, route intravenous. The conditions noted are these: in vivo. An outline of the steps:
as §1

A short description of data set [11]: Volume of distribution at steady state in cynomolgus monkey at 3 mg/kg, po and at 3 mg/kg, iv. It is filed as ADME, organism-based, Macaca fascicularis. The conditions noted are these: in vivo, read-out: Vdss. A digest of the protocol:
as §3

A short description of data set [12]: AUC in cynomolgus monkey at 3 mg/kg, po. Format: ADME, organism-based, Macaca fascicularis. Set-up: dose 3 mg/kg, route oral. To be noted: plasma. An outline of the steps:
as §3

Data set [13] can be described thus: Metabolic stability in cynomolgus monkey bile assessed as recovery of radioactivity at 2 mg/kg, po after 24 hrs. To be noted: in vivo. It is filed as ADME, organism-based, Macaca fascicularis. Set-up: dose 2 mg/kg, route oral. A digest of the protocol: as §2
Data set [14] is described as follows: Volume of distribution at steady state in rat at 10 mg/kg, po and at 10 mg/kg, iv. It is filed as ADME, organism-based. The conditions noted are these: in vivo, read-out: Vdss. An outline of the steps:
as §1

Data set [15] can be described thus: Clearance in cynomolgus monkey at 3 mg/kg, po and at 3 mg/kg, iv. It is filed as ADME, organism-based, Macaca fascicularis. To be noted: in vivo. A digest of the protocol: as §3
Data set [16] in a line: AUC in rat at 10 mg/kg, iv. It is filed as ADME, organism-based. The conditions noted are these: plasma. More on the design: dose 10 mg/kg, route intravenous.

pKi: −log10 of the molar value. Where only a bound is given, the exact number is not on record here.

On to `CC(C)[C@H](NC(=O)N[C@H](C(=O)N1C[C@H]2[C@@H]([C@H]1C(=O)NC(CC1CC1)C(=O)C(N)=O)C2(C)C)C(C)(C)C)C(=O)c1ccccc1` (mixture of isomers), for which the 50% cytotoxic concentration (CC50) in data set [1] is over 5 µM. The concentration for an effect of 90% (EC90) with Hepatitis C virus was found to be 0.08 µM. Also, the AUC in data set [2] came out at 260 nM·h. In addition, the pKi in data set [3] is 8.30.

In the case of `CC(C)(C)[C@H](NC(=O)NC1(C(=O)OCc2ccccc2)CCCCC1)C(=O)N1C[C@H]2[C@@H]([C@H]1C(=O)NC(CC1CC1)C(=O)C(N)=O)C2(C)C` (mixture of isomers), the figures for the Stability in [4] and in [13] were 0.8% and 4.3%, respectively. For the same compound, the clearance in [5] came to 1.68 L/h/kg; in [15], 2.58 L/h/kg. The half-life in data set [6] was 3.1 h; in data set [10] it was 2.9 h. In addition, the AUC in data set [7] turned out to be 3400 nM·h; in [12], 50 nM·h; in [16] it was 9300 nM·h. Moreover, in [1], the 50% cytotoxic concentration (CC50) was over 5 µM. In addition, the 90% effect level in the data set with Hepatitis C virus (EC90) was put at 0.02 µM. The bioavailability came to 3% in [8] and 0% in data set [9]. The Vd in [11] was 1.7 L/kg; in data set [14], 3.5 L/kg. Further, the negative logarithm of the Ki (pKi) in [3] is 7.31.

In general, CC50 refers to the concentration giving 50% cytotoxicity. For orientation: EC90 means the point of the concentration-response curve where the effect stands at 90%. For orientation: AUC means the area under the concentration-time curve, a measure of exposure. Broadly, the pKi is −log10 of the Ki, conventionally taken in molar units. As usually defined, the half-life is the time in which the quantity being followed falls by half. In general, bioavailability refers to dose-corrected exposure relative to a reference, in per cent.
